Assay results published in ChEMBL document CHEMBL1121715, “New antiarrhythmic agents. 4. 1'-(Aminoalkyl)-1,2,3,4-tetrahydronaphthalene-1-spiro-3'-pyrrolidine-2',5'-dione derivatives” (J Med Chem, 1981).

Legend:
Mus musculus [1] = species on record: Mus musculus; test: Percentage toxicity measured as ataxia.; format: organism-based; settings: in vivo
How it was run: (§1)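 Mice (groups of 10) were dosed sc with drug in 0.9% saline and watched for 20 min for overt toxicity (ataxia, convulsions, loss of righting reflex, death) before chloroform exposure.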

[2] = Percentage toxicity measured as death of mice.; format: organism-based; set-up: concentration or dose not given beside the values; settings: mouse, in vivo; read-out: Death
Mus musculus [3] = species on record: Mus musculus; test: Percentage toxicity measured as loss of righting reflex.; format: organism-based; settings: in vivo; how it was run: as §1
Mus musculus [4] = test: Protection against chloroform induced arrhythmias in mice after subcutaneous administration at 100 mg/kg dose.; format: functional
How it was run: (§2)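 Groups of 10 unanesthetized mice got sc injection of drug in 0.9% saline. After 20 min observation they were placed one by one in chloroform-vapor-saturated air. When breathing stopped, the thorax was opened and the heart inspected by eye; coordinated ventricular contractions counted as protected.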

Mus musculus [5] = species on record: Mus musculus; test: Percentage toxicity measured as convulsions.; format: organism-based; settings: in vivo; how it was run: as §1
Mus musculus [6] = test: Protection against chloroform induced arrhythmias was measured in mice after sc administration at given dose; format: functional; how it was run: as §2
Mus musculus [7] = test: Ataxia was measured in mice after sc administration at given dose; format: functional
How it was run: (§3)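 Mice in groups of 10 received drug sc in 0.9% saline and were watched 20 min for overt toxicity before chloroform exposure. At least three doses were given.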

Mus musculus [8] = test: Protection against chloroform induced arrhythmias was measured in mice after sc administration at given dose.; format: functional; how it was run: as §2
Mus musculus [9] = test: Ataxia was measured in mice after sc administration at given dose.; format: functional; how it was run: as §3
Canis familiaris [10] = test: MABP value was measured in anesthetized dog at 0.32+/-0.11 dose.; format: functional, Canis lupus familiaris
Canis familiaris [11] = species on record: Canis familiaris; test: The dose at which toxicity was measured.; format: organism-based, Canis lupus familiaris; settings: dog, in vivo
How it was run: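 Adult female dogs (6.7–14.5 kg) had two-stage ligation of the left anterior descending coronary artery the day before testing. After control ventricular rate, % ectopic beats and mean arterial pressure were recorded, the drug (HCl salt, isotonic solution) was infused iv without anesthesia at 0.1, 0.5 or 1.0 (mg/kg)/min, mostly 0.5. Infusion continued until the arrhythmia was abolished or cardiovascular/CNS toxicity appeared. Cumulative dose is given in mmol/kg; toxicity included convulsion and P-R prolongation ≥25%.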

Canis familiaris [12] = test: Ventricular rate was measured in anesthetized dog at 0.32+/-0.11 dose; format: functional, Canis lupus familiaris, Heart; settings: in the assay text read “unanesthetized” for “anesthetized”
How it was run: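 Adult female dogs (6.7–14.5 kg) had ventricular arrhythmias from two-stage ligation of the left anterior descending coronary artery the day before. Ventricular rate (bpm) was read at maximal antiarrhythmic effect against cumulative dose.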

Canis familiaris [13] = test: % ectopic beats was measured in unanesthetized dog at 0.32+/-0.11 dose; 2+/-2
[14] = Mus musculus, sc, read-out: ED50

Compound	Ataxia (Mus musculus [1])	mortality [2]	Loss of righting reflex (Mus musculus [3])	Protection (Mus musculus [4])	Convulsion (Mus musculus [5])	ED50 (Mus musculus [6])	ED50 (Mus musculus [7])	ED50 (Mus musculus [8]; [14])	ED50 (Mus musculus [9])	Protection (Mus musculus [4]; 100 mg/kg)	ED50 (Mus musculus [8])	MABP (Canis familiaris [10])	Cumulative dose (Canis familiaris [11])	Ventricular rate (Canis familiaris [12])	Ectopic beats (Canis familiaris [13])
CCN(CC)CCCN1C(=O)CC(c2ccccc2)C1=O (stereo not drawn)	0%	0%	0%	30%	0%										
CN(CCO)CCN1C(=O)CC2(CCCc3ccccc32)C1=O (stereo not drawn)	0%	0%	0%	30%	0%										
CCN(CC)CCCN1C(=O)CC2(CCCc3ccc(C)cc32)C1=O (stereo not drawn)	0%	0%	0%	70%	0%	210 µmol/kg									
CCN(CC)C(C)CCN1C(=O)CC2(CCCc3ccc(O)cc32)C1=O (stereo not drawn)	100%	20%	100%	80%	100%	80 µmol/kg	80 µmol/kg								
CCCC1(c2ccccc2)CC(=O)N(CCN(C)C)C1=O (stereo not drawn)	100%	0%	0%	40%	0%			390 µmol/kg	270 µmol/kg						
CCN(CC)CCCN1C(=O)CC2(CCCc3ccc(OC(C)C)cc32)C1=O (stereo not drawn)	100%	0%	0%	90%	100%	140 µmol/kg	110 µmol/kg								
O=C1NC(=O)C(C2CCc3ccccc3C2)N1 (stereo not drawn)	0%	0%	0%	20%	0%										
CN(CCO)CCN1C(=O)CC2(CCc3ccccc3C2)C1=O (stereo not drawn)	100%	0%	0%	30%	40%										
CCN(CC)CCCN1C(=O)CC2(CCCc3ccc(Cl)cc32)C1=O (stereo not drawn)	100%	0%	0%	90%	0%	160 µmol/kg	110 µmol/kg								
CN(CCO)CCCCN1C(=O)CC2(CCCc3ccccc32)C1=O (stereo not drawn)	0%	0%	0%	10%	0%										
CN(CCO)CCCN1C(=O)CC2(CCCc3ccccc32)C1=O (stereo not drawn)	0%	0%	0%	30%	0%	560 µmol/kg	760 µmol/kg								
CCN(CC)CCCN1C(=O)CC2(CCCc3cc(OC)ccc32)C1=O (stereo not drawn)	100%	0%	0%	40%											
CCN(CC)C(C)CCN1C(=O)CC2(CCCc3cc(OC)ccc32)C1=O (stereo not drawn)	60%	0%	0%	0%	0%										
CCN(CC)C(C)CN1C(=O)CC2(CCCc3ccc(O)cc32)C1=O (stereo not drawn)	50%	0%	0%	60%	0%										
COCCN(C)CCCN1C(=O)CC2(CCCc3ccccc32)C1=O (stereo not drawn)	100%	0%	100%	30%	100%										
COc1ccc2c(c1)CCCC21CC(=O)N(CCN(C)C)C1=O (stereo not drawn)	100%	0%	0%	20%	0%										
CCN(CC)CCCCN1C(=O)CC2(CCCc3ccccc32)C1=O (stereo not drawn)	100%	0%	0%	90%	0%	180 µmol/kg	180 µmol/kg								
CCN(CC)C(C)CN1C(=O)CC2(CCCc3ccccc32)C1=O (stereo not drawn)	100%	0%	0%	50%	100%										
O=C1CC2(CCCc3ccccc32)C(=O)N1CCCN1CCOCC1 (stereo not drawn)	100%	0%	0%	20%	0%										
CCN(CC)CCCN1C(=O)CC2(CCCc3ccccc32)C1=O (stereo not drawn)	100%	0%	0%	80%	0%	200 µmol/kg	190 µmol/kg								
CCN(CC)CCCCN1C(=O)CC2(CCCc3cc(O)ccc32)C1=O (stereo not drawn)	0%	0%	0%	70%	0%			260 µmol/kg							
NCCCCCN1C(=O)CC2(CCCc3ccccc32)C1=O (stereo not drawn)	0%	0%	0%	20%	0%										
CCN(CC)C(C)CCN1C(=O)CC2(CCCc3ccccc32)C1=O (stereo not drawn)	100%	0%	0%	40%	0%										
COc1ccc2c(c1)CCCC21CC(=O)N(CCCN(C)C)C1=O (stereo not drawn)	100%	0%	0%	0%	0%										
CCN(CC)CCCCCN1C(=O)CC2(CCCc3ccccc32)C1=O (racemic)	0%	0%	0%		0%			240 µmol/kg		80%					
CCN(CC)CCCCCN1C(=O)CC2(CCCc3ccccc32)C1=O (single isomer, unassigned; (+))										50%	210 µmol/kg				
CCN(CC)CCCCCN1C(=O)CC2(CCCc3ccccc32)C1=O (single isomer, unassigned; (-))	100%				30%					90%	160 µmol/kg				
Cc1cccc(C)c1NC(=O)C(C)N (stereo not drawn) [TOCAINIDE]	10%	0%	0%	20%	0%			1300 µmol/kg	760 µmol/kg			108 mmHg	0.3	148 beats min-1	2%
